Data from ChEMBL document CHEMBL1138180, “Design and synthesis of new tetrazolyl- and carboxy-biphenylylmethyl-quinazolin-4-one derivatives as angiotensin II AT1 receptor antagonists” (J Med Chem, 2006).
The source made the active and inactive calls. No cut-off for these calls is given here.

Assays:
Rattus norvegicus [1] = test: Reduction of the systolic blood pressure in normotensive Sprague-Dawley rat at 3 mg/kg, ip; format: functional, organism-based; design: dose 3 mg/kg; conditions: Artery
Outline: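 Normotensive male rats (230-250 g), n = 6 per group, given a single ip dose of 3 mg/kg in 0.1 mL DMSO, with a DMSO vehicle control. Systolic BP measured 2 h later by tail-cuff in conscious, cage-acclimatized rats in a 31-32 °C chamber. Mean % reduction versus control reported; ANOVA/LSD.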

[2] = molecular target: T1, Type-1 angiotensin II receptor (Homo sapiens) (UniProt P30556); test: Displacement of [125I]-Sar(1)Ile(8)-Ang 2 from human AT1 receptor in CHO cells; format: cell-based
T1 sequence (whole entry): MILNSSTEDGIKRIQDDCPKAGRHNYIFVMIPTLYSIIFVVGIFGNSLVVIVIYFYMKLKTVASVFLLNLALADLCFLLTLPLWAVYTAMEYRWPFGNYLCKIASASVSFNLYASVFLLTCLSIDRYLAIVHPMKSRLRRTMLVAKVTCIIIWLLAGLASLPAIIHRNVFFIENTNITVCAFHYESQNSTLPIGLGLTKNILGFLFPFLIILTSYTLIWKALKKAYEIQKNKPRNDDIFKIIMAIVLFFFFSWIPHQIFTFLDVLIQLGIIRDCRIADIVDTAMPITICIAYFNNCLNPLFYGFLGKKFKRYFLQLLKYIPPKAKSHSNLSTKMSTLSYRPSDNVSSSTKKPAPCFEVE
Outline: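 Membranes from CHO cells stably expressing human AT1 receptor, in 50 mM Tris-HCl pH 7.4 with 100 mM NaCl, 6 mM MgCl2 and 0.1% BSA. ~50 µg protein incubated 1 h at room temperature with 0.15 nM 125I-Sar1Ile8-Ang II, with or without competitor at 10 µM final. Bound ligand separated by centrifugation, counted as cpm. Control had DMSO and no competitor. Mean cpm ± SEM.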

Rattus norvegicus [3] = test: Reduction of the systolic blood pressure in hypertensive Sprague-Dawley rat at 3 mg/kg, ip; format: functional, organism-based; design: dose 3 mg/kg; conditions: Artery
Outline: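 Male rats (230-250 g) made hypertensive with DOCA 10 mg/kg sc daily plus 8% NaCl diet for 3-4 weeks. Single ip dose of 3 mg/kg in 0.1 mL DMSO, n = 6 per group. Systolic BP measured by tail-cuff in conscious rats 24 h before and 2 h after dosing. Normotensive and hypertensive DMSO controls included. Mean ± SE, ANOVA/LSD.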

SMILES	Activity (Rattus norvegicus [1])	Activity [2]	Activity (Rattus norvegicus [3])
CCCCc1nc(Cl)c(CO)n1Cc1ccc(-c2ccccc2-c2nnn[nH]2)cc1	Active	Active	Active
CSc1nc2ccccc2c(=O)n1Cc1ccc(-c2ccccc2-c2nn[nH]n2)cc1	Active	Active	Active
CSc1nc2ccccc2c(=O)n1Cc1ccc(-c2ccccc2C(=O)O)cc1	Active	Active	Active
O=c1[nH]c2ccccc2c(=O)n1Cc1ccc(-c2ccccc2-c2nn[nH]n2)cc1	Active	Active	Active
Oc1nc(SCc2ccc(-c3ccccc3-c3nn[nH]n3)cc2)nc2ccccc12		inactive	
